Consider 15 compounds from ChEMBL document CHEMBL1141424, “Antitubercular dihydroagarofuranoid sesquiterpenes from the roots of Microtropis fokienensis” (2007).

Converted amounts (≈) assume the structure as drawn. Bounds are passed on as bounds.

The experiment concerns Mycobacterium tuberculosis. As to the kind of experiment: Antitubercular activity against Mycobacterium tuberculosis 90-221387. It counts as functional. Summed up:
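Agar proportion method on Middlebrook 7H10 with OADC, clinical susceptible isolate 90-221387. Compound serially diluted into agar at 50-56 °C, final 100 to 0.8 µg/mL, in quadrant plates. Inoculum in 7H9 broth adjusted to McFarland no. 1, then 10-2 dilution, spotted on each quadrant. Incubated 35 °C, 10% CO2, 2 weeks. MIC read; ethambutol positive control; means of 3 or 4 replicates.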
On to `CC[C@H](CC[C@@H](C)[C@H]1CC[C@H]2[C@@H]3CC=C4C[C@@H](O)CC[C@]4(C)[C@H]3CC[C@]12C)C(C)C` [BETA-SITOSTEROL], for which the MIC – broadly, the lowest concentration that inhibits growth of the organism – was > 400 µM.

Take `CC(=O)O[C@H]1[C@@H](OC(=O)c2ccccc2)C[C@@H](C)[C@]23OC(C)(C)[C@H](C[C@H](OC(=O)c4ccccc4)[C@]12C)[C@H]3OC(=O)c1ccccc1` [ORBICULIN G]: the minimum inhibitory concentration (MIC) was 14.6 µM (≈ 9.35 µg/mL). With `CC(=O)O[C@H]1CC[C@@H](C)[C@]23OC(C)(C)[C@H](C[C@H](OC(=O)c4ccccc4)[C@]12COC(=O)c1ccccc1)[C@H]3OC(=O)c1ccccc1`, the MIC was 78.1 µM (≈ 50 µg/mL). Next, `CC(=O)O[C@H]1[C@@H](O)C[C@@H](C)[C@]23OC(C)(C)[C@H](C[C@H](OC(=O)c4ccccc4)[C@]12COC(=O)c1ccccc1)[C@H]3OC(=O)c1ccccc1`: 19.5 µM (≈ 12.8 µg/mL); `CC(=O)O[C@H]1CC[C@@H](C)[C@@]23C[C@@H](C[C@H](OC(=O)c4ccccc4)[C@]12C)C(C)(C)O3`: 26 µM (≈ 10.4 µg/mL). Consider `CC(=O)O[C@H]1C[C@@H](C)[C@]23OC(C)(C)[C@H](C[C@H](OC(=O)c4ccccc4)[C@]2(COC(=O)c2ccccc2)[C@H]1OC(C)=O)[C@H]3OC(=O)c1ccccc1`, for which the MIC came out at 96 µM (≈ 67.1 µg/mL).

For the compound `COc1cc(C(=O)O)ccc1O` [VANILLIC ACID], the MIC is 375 µM (≈ 63.1 µg/mL). Then `O=Cc1cc(Cc2ccc(O)cc2)ccc1O` [FORKIENIN], with 276 µM (≈ 63 µg/mL); and `CC(=O)O[C@H]1C[C@@H](C)[C@]23OC(C)(C)[C@H](C[C@H](OC(=O)c4ccccc4)[C@]2(COC(=O)c2ccccc2)[C@H]1OC(C)=O)[C@H]3OC(C)=O` [MUTANGIN], with 51.8 µM (≈ 33 µg/mL); and `CC(=O)O[C@H]1C[C@@H](C)[C@]23OC(C)(C)[C@H](C[C@H](OC(=O)c4ccccc4)[C@]2(COC(=O)c2ccccc2)[C@H]1O)[C@H]3OC(=O)c1ccccc1`, with 15.8 µM (≈ 10.4 µg/mL). Next, `O=C(O)c1ccc(O)cc1` [PARABEN]: 362 µM (≈ 50 µg/mL). For the compound `CC[C@H](CC[C@@H](C)[C@H]1CC[C@H]2[C@@H]3CC=C4CC(=O)CC[C@]4(C)[C@H]3CC[C@]12C)C(C)C` [BETA-SITOSTENONE], the MIC is > 400 µM.

Regarding `CC[C@@H](CO)NCCN[C@@H](CC)CO` [ETHAMBUTOL], the minimal inhibitory concentration (MIC) was 30.6 µM (≈ 6.25 µg/mL). Next, `COc1cc(C(=O)O)cc(OC)c1O` [SYRINGIC ACID]: 318 µM (≈ 63 µg/mL).

For `O=Cc1ccc(O)cc1` [4-HYDROXYBENZALDEHYDE], the MIC was > 400 µM.
